PPC-1+TRAIL kill: compounds killing PPC-1 cancer cells with TRAIL present (potentiator screen, no TRAIL-free arm). PPC-1 cells + TRAIL, ATPLite viability luminescence. 220,000 compounds, 0.41% hits. cell killing (% activity), % at 4 µM or 5 µM;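 active = cell killing above 50% in the first pass at 4 µM, then a duplicate retest at 5 µM averaging 50% or more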;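 note: plate controls were cells with TRAIL plus DMSO for no effect and medium-only wells lacking cells for full effect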
FLuc stim CS: affects firefly luciferase, flagging false hits in luciferase stimulation screens. 200,000 tested, under 10 active. activation factor at 10 µM. ATPlite luciferase biochemical, luminescence, 10 min; 0 = ATP-free wells, 1 = DMSO control. P08659;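 active = luciferase activation factor, scaled between plate controls, of at least 2 with compound at 10 µM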
Target sequence (P08659 whole entry, looked up): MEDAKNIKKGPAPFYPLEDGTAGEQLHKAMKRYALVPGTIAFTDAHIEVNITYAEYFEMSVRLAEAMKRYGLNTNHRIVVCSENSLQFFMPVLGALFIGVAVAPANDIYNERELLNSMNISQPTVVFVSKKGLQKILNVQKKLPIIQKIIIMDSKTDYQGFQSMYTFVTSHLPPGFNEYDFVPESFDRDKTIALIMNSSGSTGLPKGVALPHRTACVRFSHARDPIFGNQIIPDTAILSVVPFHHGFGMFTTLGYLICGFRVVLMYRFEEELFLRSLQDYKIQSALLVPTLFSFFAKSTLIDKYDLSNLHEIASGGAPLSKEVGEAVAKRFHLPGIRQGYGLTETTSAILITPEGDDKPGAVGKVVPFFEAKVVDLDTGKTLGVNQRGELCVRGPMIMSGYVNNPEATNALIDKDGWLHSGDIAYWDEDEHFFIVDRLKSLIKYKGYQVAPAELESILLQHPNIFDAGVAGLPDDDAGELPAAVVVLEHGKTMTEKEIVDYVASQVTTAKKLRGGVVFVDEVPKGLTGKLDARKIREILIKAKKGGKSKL
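Material: Luciferase/luciferin reagent mix; Doses: test compounds dosed from 2 mM stocks in 100% DMSO; Schedule: 10 min incubation after luciferase reagent addition, room temperature; Measured by: luminescence from luciferase reaction; Read-out: luminescence gain marking luciferase activators.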
FLuc inh counter: counter-screen for luciferase assay inhibitors: firefly luciferase inhibition | P08659 | ATPLite firefly luciferase biochemical luminescence, 10 min | inhibition, % at 10 µM | 200,000 compounds, 1.5% hits | AID 1006;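 active = inhibition above about 50% when tested at 10 µM, limit read from the data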
TRAIL sens C8: caspase-8 TRAIL sensitization; NB7+C8 cells + TRAIL, ATPlite viability luminescence; inhibition (viability loss, TRAIL sensitization), % at 10 µM; 360,000 compounds, 1% hits; AID 624354;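 active = compounds causing at least 50% loss of cell viability in the single-dose screen, relative to plate controls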
PPC1 cytotox: kills PPC-1 cells; cytotoxicity, % at 5 µM; PPC-1 viability, ATPlite luminescence, overnight; 1,200 compounds, 50% hits; AID 1447; shares compounds with PPC-1+TRAIL kill;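 active = reconfirmed compounds whose average cytotoxicity reaches 50% or more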;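 note: 0% = DMSO-treated cells and 100% = wells holding medium but no cells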
* marks the source's active call; other numbers are inactive results. The list is not random: actives were taken first. Their share in the collection is about 1.5%.

Cc1ccc2c(c1)sc(=NC(=O)c1cccs1)n2C was read as PPC-1+TRAIL kill 88.3*, FLuc stim CS 0.1, FLuc inh counter 94.6*, TRAIL sens C8 91.4* and PPC1 cytotox 84.9*.
For Cn1ccc(C(=O)Nc2ccc3c(c2)OCCO3)n1 the results were TRAIL sens C8 39.4.
Screening CCOc1ccc(-c2ccc(SCC)nn2)cc1 returned PPC-1+TRAIL kill 59.6*, FLuc stim CS 0.1, FLuc inh counter 85.6*, TRAIL sens C8 72.8* and PPC1 cytotox 56.8*.
`CN(CC(=O)Nc1ccc(N2CCOCC2)cc1)C(=O)CCc1cc(C(C)(C)C)c(O)c(C(C)(C)C)c1` gave TRAIL sens C8 4.3.
Cc1cc(C(=O)CN2C(=O)c3ccccc3S2(=O)=O)c(C)n1C(C)C was read as TRAIL sens C8 27.1.
`COc1ccc(/C=C/C(=O)Nc2ccccc2C(=O)O)cc1` gave PPC-1+TRAIL kill 82.7*, FLuc stim CS 0.1, FLuc inh counter 95.0*, TRAIL sens C8 85.8* and PPC1 cytotox 82.6*.
Screening CCc1nnc(NC(=O)CSc2nc3c(cc2C#N)CCC3)s1 returned PPC-1+TRAIL kill 65.3*, FLuc stim CS 0.8, FLuc inh counter 20.7, TRAIL sens C8 64.0* and PPC1 cytotox 69.3*.
For CC(=O)N1CCN(C(=O)COc2ccccc2C(=O)Nc2ccccc2)CC1 the results were PPC-1+TRAIL kill 5.2, FLuc stim CS 1, FLuc inh counter -3.3, TRAIL sens C8 -0.3 and PPC1 cytotox 7.5.
`COc1ccc(C(=O)NC(=O)Nc2cc(C)ccn2)cc1` gave PPC-1+TRAIL kill 86.5*, FLuc stim CS 0.1, FLuc inh counter 92.3*, TRAIL sens C8 83.8* and PPC1 cytotox 86.8*.
`Cc1csc(NC(=O)c2cc3c(s2)CCCC3)n1` gave PPC-1+TRAIL kill 66.5*, FLuc stim CS 0.1, FLuc inh counter 93.6*, TRAIL sens C8 77.6* and PPC1 cytotox 69.4*.
For Cc1cccc(C)c1NC(=O)C1c2ccccc2OCC(=O)N1CCCN1CCOCC1 (stereo unspecified) the results were TRAIL sens C8 2.2.
`N/C(=N\OC(=O)c1ccc(Cl)cc1Cl)c1ccncc1` gave PPC-1+TRAIL kill 4.0 and TRAIL sens C8 36.6.
Screening O=C(NCCS(=O)(=O)N1CCCCCC1)c1ccccc1 returned TRAIL sens C8 -0.9.
Screening Cc1cc(C(=O)N2CCN(S(=O)(=O)c3ccc(C)c(C)c3)CC2)no1 returned TRAIL sens C8 10.1.
`Cc1ccc(S(=O)(=O)N2C[C@H]3[C@H]4C(=O)N(C5CCCCC5)C(=O)[C@H]4CC(=O)[C@H]3[C@@H]2c2ccccc2F)cc1` gave TRAIL sens C8 -0.4.
For CCCCN1C=CC(=C2C(=O)c3ccccc3C2=O)C=C1 the results were PPC-1+TRAIL kill 95.6*, FLuc stim CS 0, FLuc inh counter 97.5*, TRAIL sens C8 94.8* and PPC1 cytotox 95.9*.
`CCOc1cccc(C(=O)Nc2ccccc2OC(F)F)c1` gave PPC-1+TRAIL kill 8.7, FLuc stim CS 1, FLuc inh counter -4.3, TRAIL sens C8 10.0 and PPC1 cytotox 13.4.
`COc1cccc(CNc2cccc3cccnc23)c1O` gave PPC-1+TRAIL kill -1.9, FLuc stim CS 0.9, FLuc inh counter 5.9, TRAIL sens C8 4.8 and PPC1 cytotox 9.3.
For Cc1ccc(C(=O)Nc2ccc3c(c2)OCCO3)o1 the results were PPC-1+TRAIL kill 62.0*, FLuc stim CS 0.2, FLuc inh counter 83.5*, TRAIL sens C8 53.6* and PPC1 cytotox 58.7*.
For CC(=O)N=c1sc2ccccc2n1C the results were PPC-1+TRAIL kill 17.4, FLuc stim CS 1, FLuc inh counter -4.3 and TRAIL sens C8 0.9.
Screening O=S1(=O)c2cccc3cccc(c23)N1Cc1ccc(-c2nnco2)cc1 returned PPC-1+TRAIL kill 0.8, FLuc stim CS 1.1, FLuc inh counter -7.8, TRAIL sens C8 8.5 and PPC1 cytotox 3.7.
`N/C(=N\OC(=O)c1ccc2ccccc2c1)c1ccccn1` gave PPC-1+TRAIL kill 53.1*, FLuc stim CS 0.1, FLuc inh counter 90.0*, TRAIL sens C8 71.2* and PPC1 cytotox 58.7*.
For Cc1ccc(NC(=O)Cc2cn3ccsc3n2)nc1 the results were PPC-1+TRAIL kill -4.3, FLuc stim CS 1.1, FLuc inh counter -7.6, TRAIL sens C8 -0.4 and PPC1 cytotox -2.0.
Screening CCOC(=O)c1c(N)sc(C(=O)Nc2ccc3c(c2)OCO3)c1C returned PPC-1+TRAIL kill 71.1*, FLuc stim CS 0.1, FLuc inh counter 90.5*, TRAIL sens C8 78.5* and PPC1 cytotox 76.7*.
`COC(=O)c1cn[nH]c1NC(=S)Nc1ccc(Cl)c(Cl)c1` gave PPC-1+TRAIL kill 17.1, FLuc stim CS 0.8, FLuc inh counter 25.0 and TRAIL sens C8 18.1.
`O=C(Nc1ccc2c(c1)OCO2)Nc1ccc2c(c1)OCO2` gave PPC-1+TRAIL kill 25.2, FLuc stim CS 0.6, FLuc inh counter 40.1, TRAIL sens C8 23.3 and PPC1 cytotox 12.9.
For Cc1ccc(N/C(N)=N/c2nc(C)cc(N3CCCCC3)n2)c(C)c1 the results were PPC-1+TRAIL kill 20.4, FLuc stim CS 1, FLuc inh counter -4.8, TRAIL sens C8 39.7 and PPC1 cytotox 21.6.
CCCCC(=O)N(C)c1c(CC)nc2c(OCc3ccc(C(F)(F)F)cc3)cccn12 was read as TRAIL sens C8 13.5.
Clc1ccc(SCc2nc3ccccc3[nH]2)cc1 was read as PPC-1+TRAIL kill 20.2, FLuc stim CS 0.8, FLuc inh counter 19.0 and TRAIL sens C8 16.8.
`O=C1C(c2cc(=O)c3ccccc3[nH]2)=C(O)c2ccccc21` gave PPC-1+TRAIL kill 55.6*, FLuc stim CS 0.1, FLuc inh counter 89.1*, TRAIL sens C8 69.9* and PPC1 cytotox 52.9*.
Screening CCCCCCCCCC[n+]1cccc2c3ccccc3ccc21 returned PPC-1+TRAIL kill 36.5, FLuc stim CS 1.1, FLuc inh counter -5.0 and TRAIL sens C8 44.2.
CCc1cccc(NC(=O)C2CCCN2C(=O)Nc2ccc(C)cc2)c1 (stereo unspecified) was read as TRAIL sens C8 -10.7.
Screening CCSc1ncnc2c1oc1ccccc12 returned PPC-1+TRAIL kill -11.8, FLuc stim CS 1, FLuc inh counter -1.0 and TRAIL sens C8 -13.9.
Screening CC(=O)Oc1ccc(/C=C2/Oc3ccccc3C2=O)cc1 returned PPC-1+TRAIL kill 12.0 and TRAIL sens C8 -4.6.
For CCc1ccc(-c2ccc(SCC(=O)Nc3nnc(C)s3)nn2)cc1 the results were PPC-1+TRAIL kill 73.6*, FLuc stim CS 0.1, FLuc inh counter 85.2*, TRAIL sens C8 75.5* and PPC1 cytotox 70.9*.
`CCOc1ccc(Nc2nc(N)nc(CCl)n2)cc1` gave PPC-1+TRAIL kill 95.1*, TRAIL sens C8 91.7* and PPC1 cytotox 93.3*.
Screening O=C(Nc1nonc1NC(=O)C1CCCCC1)C1CCCCC1 returned PPC-1+TRAIL kill 1.4, FLuc stim CS 1, FLuc inh counter -4.8, TRAIL sens C8 -3.3 and PPC1 cytotox 3.4.

Source: PubChem
